Test results taken from ChEMBL document CHEMBL3351523 (Bioorg Med Chem, 2014).

Test system: not listed separately
Experiment: Cytotoxicity against mock-infected human MT4 cells after 96 hrs by MTT assay
Assay type: cell-based
Details: not given
Outline: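 Exponentially growing MT-4 cells were seeded at 1 × 10^5 cells/mL in RPMI-1640 with 10% FBS and held at 37 °C, 5% CO2 with serial compound dilutions. Viability was read by MTT after 96 h. CC50 from linear regression against untreated controls.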
In the case of `CCCCn1c(Cc2ccc(Cl)c(Cl)c2)nc2cc(C(F)(F)F)ccc21`, the CC50 at 96 h is reported as > 100 µM. Work on `FC(F)(F)c1ccc2c(c1)nc(C(F)(F)F)n2C[C@@H]1CCCN2CCCC[C@H]12` yielded a CC50 at 96 h of 54 µM. Compound `CCC/C=C(\CC)c1nc2ccccc2[nH]1` has a CC50 at 96 h of 61 µM. Compound `c1ccc(-n2c(C[C@H]3CCCN4CCCC[C@H]34)nc3ccccc32)cc1` has a CC50 at 96 h of 42 µM.

Test system: Poliovirus 1
Experiment: Antiviral activity against Poliovirus type 1 Sabin strain infected in african green monkey Vero 76 cells assessed as reduction in plaque number after 2 days by plaque reduction assay
Assay type: functional, organism-based
Details: Enterovirus C, 48 h
In the case of `CCCCn1c(Cc2ccc(Cl)c(Cl)c2)nc2cc(C(F)(F)F)ccc21`, the EC50 is reported as > 100 µM. In the case of `FC(F)(F)c1ccc2c(c1)nc(C(F)(F)F)n2C[C@@H]1CCCN2CCCC[C@H]12`, the EC50 is reported as > 100 µM. With `CCC/C=C(\CC)c1nc2ccccc2[nH]1` the EC50 was > 100 µM. For `c1ccc(-n2c(C[C@H]3CCCN4CCCC[C@H]34)nc3ccccc32)cc1`, the EC50 was 73 µM.

Test system: Reovirus sp.
Experiment: Antiviral activity against Reovirus type-1 infected in BHK21 cells assessed as inhibition of virus-induced cytopathogenicity after 3 to 4 days by MTT assay
Assay type: functional, organism-based
Details: BHK-21
In the case of `CCCCn1c(Cc2ccc(Cl)c(Cl)c2)nc2cc(C(F)(F)F)ccc21`, the EC50 is reported as > 100 µM. For `FC(F)(F)c1ccc2c(c1)nc(C(F)(F)F)n2C[C@@H]1CCCN2CCCC[C@H]12`, the EC50 was > 100 µM. For `CCC/C=C(\CC)c1nc2ccccc2[nH]1`, the EC50 was > 100 µM. With `c1ccc(-n2c(C[C@H]3CCCN4CCCC[C@H]34)nc3ccccc32)cc1` the EC50 was > 100 µM.

Test system: Vaccinia virus
Experiment: Antiviral activity against Vaccinia Virus infected in african green monkey Vero 76 cells assessed as reduction in plaque number after 3 days by plaque reduction assay
Assay type: functional, organism-based
Details: Orthopoxvirus vaccinia, 72 h
`CCCCn1c(Cc2ccc(Cl)c(Cl)c2)nc2cc(C(F)(F)F)ccc21` showed an EC50 of 31 µM. With `FC(F)(F)c1ccc2c(c1)nc(C(F)(F)F)n2C[C@@H]1CCCN2CCCC[C@H]12` the EC50 was > 100 µM. For `CCC/C=C(\CC)c1nc2ccccc2[nH]1`, the EC50 was > 100 µM. In the case of `c1ccc(-n2c(C[C@H]3CCCN4CCCC[C@H]34)nc3ccccc32)cc1`, the EC50 is reported as > 100 µM.

Test system: Human alphaherpesvirus 1
Experiment: Antiviral activity against HSV1 infected in african green monkey Vero 76 cells assessed as reduction in plaque number after 3 days by plaque reduction assay
Assay type: functional, organism-based
Details: Human alphaherpesvirus 1, Vero, 72 h
With `CCCCn1c(Cc2ccc(Cl)c(Cl)c2)nc2cc(C(F)(F)F)ccc21` the EC50 was > 100 µM. In the case of `FC(F)(F)c1ccc2c(c1)nc(C(F)(F)F)n2C[C@@H]1CCCN2CCCC[C@H]12`, the EC50 is reported as > 100 µM. With `CCC/C=C(\CC)c1nc2ccccc2[nH]1` the EC50 was > 100 µM. In the case of `c1ccc(-n2c(C[C@H]3CCCN4CCCC[C@H]34)nc3ccccc32)cc1`, the EC50 is reported as > 100 µM.

Test system: Human immunodeficiency virus 1
Experiment: Antiviral activity against HIV1 infected in human MT4 cells assessed as inhibition of virus-induced cytopathogenicity after 4 days by MTT assay
Assay type: functional, organism-based
Details: Human immunodeficiency virus 1, MT4, 96 h
Outline: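 MT-4 cells (1 × 10^4/well in RPMI) were infected acutely with HIV-1 IIIB, 100 CCID50 (m.o.i. 0.01), with serial dilutions from 100 µM, 1:5. After 4 days at 37 °C, protection from virus-induced cytopathogenicity was read by MTT. EC50 came from linear regression against untreated controls.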
With `CCCCn1c(Cc2ccc(Cl)c(Cl)c2)nc2cc(C(F)(F)F)ccc21` the EC50 was > 100 µM. For `FC(F)(F)c1ccc2c(c1)nc(C(F)(F)F)n2C[C@@H]1CCCN2CCCC[C@H]12`, the EC50 was > 100 µM. For `CCC/C=C(\CC)c1nc2ccccc2[nH]1`, the EC50 was > 100 µM. With `c1ccc(-n2c(C[C@H]3CCCN4CCCC[C@H]34)nc3ccccc32)cc1` the EC50 was > 100 µM.

Test system: Yellow fever virus
Experiment: Antiviral activity against Yellow fever virus infected in BHK21 cells assessed as inhibition of virus-induced cytopathogenicity after 3 to 4 days by MTT assay
Assay type: functional, organism-based
Details: BHK-21
With `CCCCn1c(Cc2ccc(Cl)c(Cl)c2)nc2cc(C(F)(F)F)ccc21` the EC50 was > 100 µM. `FC(F)(F)c1ccc2c(c1)nc(C(F)(F)F)n2C[C@@H]1CCCN2CCCC[C@H]12` showed an EC50 of 33 µM. In the case of `CCC/C=C(\CC)c1nc2ccccc2[nH]1`, the EC50 is reported as > 100 µM. For `c1ccc(-n2c(C[C@H]3CCCN4CCCC[C@H]34)nc3ccccc32)cc1`, the EC50 was > 100 µM.

Test system: not listed separately
Experiment: Selectivity index, ratio of CC50 for african green monkey Vero 76 cells to EC50 for Respiratory syncytial virus
Assay type: toxicity, cell-based
Details: read-out: Ratio CC50/EC50
Outline: (§1)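 Mock-infected Vero-76 cells were tested in parallel on the same 24-well plates as the plaque assays (seeding 4 × 10^5 cells/mL, D-MEM with FBS), with serial compound dilutions at 37 °C, 5% CO2. Viability was read after 48–96 h by crystal violet staining. CC50 by linear regression; selectivity index = Vero-76 CC50/EC50 for CVB-5 or RSV.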
For `CCCCn1c(Cc2ccc(Cl)c(Cl)c2)nc2cc(C(F)(F)F)ccc21`, the selectivity ratio was > 11.1. Work on `FC(F)(F)c1ccc2c(c1)nc(C(F)(F)F)n2C[C@@H]1CCCN2CCCC[C@H]12` yielded a selectivity ratio of 4.09. With `CCC/C=C(\CC)c1nc2ccccc2[nH]1` the selectivity ratio was > 4.54. With `c1ccc(-n2c(C[C@H]3CCCN4CCCC[C@H]34)nc3ccccc32)cc1` the selectivity ratio was > 14.3.

Test system: not listed separately
Experiment: Selectivity index, ratio of CC50 for african green monkey Vero 76 cells to EC50 for Coxsackievirus B5
Assay type: toxicity, cell-based
Details: read-out: Ratio CC50/EC50
Outline: as §1
With `CCCCn1c(Cc2ccc(Cl)c(Cl)c2)nc2cc(C(F)(F)F)ccc21` the selectivity ratio was > 8.33. In the case of `FC(F)(F)c1ccc2c(c1)nc(C(F)(F)F)n2C[C@@H]1CCCN2CCCC[C@H]12`, the selectivity ratio is reported as 8.18. In the case of `CCC/C=C(\CC)c1nc2ccccc2[nH]1`, the selectivity ratio is reported as > 1.11. With `c1ccc(-n2c(C[C@H]3CCCN4CCCC[C@H]34)nc3ccccc32)cc1` the selectivity ratio was > 5.88.

Test system: Respiratory syncytial virus
Experiment: Antiviral activity against Respiratory syncytial virus infected in african green monkey Vero 76 cells assessed as reduction in plaque number after 5 days by plaque reduction assay
Assay type: functional, organism-based
Details: human respiratory syncytial virus, 120 h
`CCCCn1c(Cc2ccc(Cl)c(Cl)c2)nc2cc(C(F)(F)F)ccc21` gave an EC50 of 9 µM. With `FC(F)(F)c1ccc2c(c1)nc(C(F)(F)F)n2C[C@@H]1CCCN2CCCC[C@H]12` the EC50 was 22 µM. For `CCC/C=C(\CC)c1nc2ccccc2[nH]1`, the EC50 was 22 µM. Work on `c1ccc(-n2c(C[C@H]3CCCN4CCCC[C@H]34)nc3ccccc32)cc1` yielded an EC50 of 7 µM.

Test system: Vesicular stomatitis virus
Experiment: Antiviral activity against Vesicular stomatitis virus infected in african green monkey Vero 76 cells assessed as reduction in plaque number after 2 days by plaque reduction assay
Assay type: functional, organism-based
Details: 48 h
For `CCCCn1c(Cc2ccc(Cl)c(Cl)c2)nc2cc(C(F)(F)F)ccc21`, the EC50 was > 100 µM. With `FC(F)(F)c1ccc2c(c1)nc(C(F)(F)F)n2C[C@@H]1CCCN2CCCC[C@H]12` the EC50 was > 100 µM. In the case of `CCC/C=C(\CC)c1nc2ccccc2[nH]1`, the EC50 is reported as > 100 µM. In the case of `c1ccc(-n2c(C[C@H]3CCCN4CCCC[C@H]34)nc3ccccc32)cc1`, the EC50 is reported as > 100 µM.

Test system: Coxsackievirus B5
Experiment: Antiviral activity against Coxsackievirus B5 infected in african green monkey Vero 76 cells assessed as reduction in plaque number after 3 days by plaque reduction assay
Assay type: functional, organism-based
Details: Enterovirus B, 72 h
For `CCCCn1c(Cc2ccc(Cl)c(Cl)c2)nc2cc(C(F)(F)F)ccc21`, the EC50 was 12 µM. Compound `FC(F)(F)c1ccc2c(c1)nc(C(F)(F)F)n2C[C@@H]1CCCN2CCCC[C@H]12` has an EC50 of 11 µM. In the case of `CCC/C=C(\CC)c1nc2ccccc2[nH]1`, the EC50 is reported as 90 µM. In the case of `c1ccc(-n2c(C[C@H]3CCCN4CCCC[C@H]34)nc3ccccc32)cc1`, the EC50 is reported as 17 µM.

Test system: not listed separately
Experiment: Cytotoxicity against mock-infected BHK21 cells after 48 to 96 hrs by MTT assay
Assay type: functional
Details: Mesocricetus auratus, BHK-21
Outline: (§2)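 Mock-infected MDBK (6 × 10^5 cells/mL; MEM-E, 10% horse serum, 1 mM pyruvate) or BHK (1 × 10^6 cells/mL; MEM-E, 10% FBS) cells were incubated at 37 °C, 5% CO2 with serial dilutions from 100 µM, 1:5. Viability by MTT after 48–96 h. CC50 from linear regression against untreated controls.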
`CCCCn1c(Cc2ccc(Cl)c(Cl)c2)nc2cc(C(F)(F)F)ccc21` showed a CC50 of 21 µM. Compound `FC(F)(F)c1ccc2c(c1)nc(C(F)(F)F)n2C[C@@H]1CCCN2CCCC[C@H]12` has a CC50 of 80 µM. Compound `CCC/C=C(\CC)c1nc2ccccc2[nH]1` has a CC50 of 67 µM. `c1ccc(-n2c(C[C@H]3CCCN4CCCC[C@H]34)nc3ccccc32)cc1` showed a CC50 of 29 µM.

Test system: Bovine viral diarrhea virus 1
Experiment: Antiviral activity against Bovine viral diarrhea virus infected in MDBK cells assessed as inhibition of virus-induced cytopathogenicity after 3 to 4 days by MTT assay
Assay type: functional, organism-based
Details: Bovine viral diarrhea virus isolates and strains
In the case of `CCCCn1c(Cc2ccc(Cl)c(Cl)c2)nc2cc(C(F)(F)F)ccc21`, the EC50 is reported as > 100 µM. With `FC(F)(F)c1ccc2c(c1)nc(C(F)(F)F)n2C[C@@H]1CCCN2CCCC[C@H]12` the EC50 was > 100 µM. For `CCC/C=C(\CC)c1nc2ccccc2[nH]1`, the EC50 was > 100 µM. `c1ccc(-n2c(C[C@H]3CCCN4CCCC[C@H]34)nc3ccccc32)cc1` gave an EC50 of 44 µM.

Test system: not listed separately
Experiment: Cytotoxicity against mock-infected MDBK cells after 48 to 96 hrs by MTT assay
Assay type: cell-based, Bos taurus
Details: cattle
Outline: as §2
`CCCCn1c(Cc2ccc(Cl)c(Cl)c2)nc2cc(C(F)(F)F)ccc21` showed a CC50 of 11 µM. In the case of `FC(F)(F)c1ccc2c(c1)nc(C(F)(F)F)n2C[C@@H]1CCCN2CCCC[C@H]12`, the CC50 is reported as ≥ 100 µM. With `CCC/C=C(\CC)c1nc2ccccc2[nH]1` the CC50 was > 100 µM. Compound `c1ccc(-n2c(C[C@H]3CCCN4CCCC[C@H]34)nc3ccccc32)cc1` has a CC50 of 90 µM.

Test system: not listed separately
Experiment: Cytotoxicity against mock-infected african green monkey Vero 76 cells after 48 to 96 hrs by MTT assay
Assay type: cell-based
Details: chlorocebus sabaeus, mock-infected Vero 76 cells
For `CCCCn1c(Cc2ccc(Cl)c(Cl)c2)nc2cc(C(F)(F)F)ccc21`, the CC50 was > 100 µM. Compound `FC(F)(F)c1ccc2c(c1)nc(C(F)(F)F)n2C[C@@H]1CCCN2CCCC[C@H]12` has a CC50 of 90 µM. For `CCC/C=C(\CC)c1nc2ccccc2[nH]1`, the CC50 was ≥ 100 µM. In the case of `c1ccc(-n2c(C[C@H]3CCCN4CCCC[C@H]34)nc3ccccc32)cc1`, the CC50 is reported as > 100 µM.
